Experimental data: ChEMBL document CHEMBL3352450, “Indazole-type alkaloids from Nigella sativa seeds exhibit antihyperglycemic effects via AMPK activation in vitro” (J Nat Prod, 2014)

Experiments:
[1] = system: HepG2; experiment: Increase in glucose consumption in human HepG2 cells grown under low-glucose medium assessed as reduction in glucose levels at 25 uM incubated for 7 hrs by glucose assay; assay type: functional; set-up: scale not given: the % may be the effect or the level left
Outline: (§1)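 HepG2 cells (kept in high-glucose DMEM with 10% FBS) were seeded at 4.0 × 10^4 cells/well for 8 h. They were then held overnight in low-glucose ([…]) medium with 2 mM glutamine and 1% FBS. Treatment lasted 7 h in that medium, with DMSO stocks and 0.1% DMSO as solvent control. Medium glucose was read by colorimetric kit at 490 nm, with 3 replicates, as mean ± SD.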

[2] = system: HepG2; experiment: Toxicity against human HepG2 cells at 100 uM; assay type: cell-based; conditions: hepg2, 100 µM
[3] = molecular target: AMP-activated protein kinase, AMPK (Homo sapiens) (UniProt P54646+O43741+P54619+Q9UGJ0+Q9Y478+Q13131+Q9UGI9); experiment: Increase in AMPK phosphorylation in human HepG2 cells at 25 to 100 uM incubated for 24 hrs by Western blotting method; assay type: cell-based
Outline: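 HepG2 cells were grown in 6-well plates for 8 h, then held overnight in low-glucose medium and treated for 24 h. Lysis was in RIPA buffer with BCA protein assay. 20 μg/lane was run on 8% SDS-PAGE and blotted to PVDF, blocked in 5% milk, and probed overnight for p-AMPK (Thr172), AMPK and β-actin. HRP secondary was applied for 1 h, with ECL detection on film.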

[4] = system: HepG2; experiment: Increase in glucose consumption in human HepG2 cells grown under low-glucose medium assessed as reduction in glucose levels at 1 mM incubated for 7 hrs by glucose assay; assay type: functional; set-up: scale not given: the % may be the effect or the level left; outline: as §1

SMILES	Activity [1] [%]	Activity [2]	Activity [3]	Activity [4] [%]
C[C@@]1(O)CC(=O)c2c(n3[n+](c2-c2ccc(O)cc2)CCCC3)C1	8	Non-toxic	–	–
Cc1cc(O)c2c(-c3ccc(O)cc3)[n+]3n(c2c1)CCCC3	8	Non-toxic	–	–
Cc1cc(O)c2c[n+]3n(c2c1)CCCC3	8	Non-toxic	–	–
COc1cc(C)cc2c1c(-c1ccc(O)cc1)[n+]1n2CCCC1	8	Non-toxic	–	–
COc1cc(C)cc2c1c(-c1ccc(O[C@@H]3O[C@H](CO)[C@@H](O)[C@H](O)[C@H]3O)cc1)[n+]1n2CCCC1	29	Non-toxic	Dose-dependent effect	–
CN(C)C(=N)NC(=N)N [METFORMIN]	–	–	–	24
COc1cc(C)cc2c1c[n+]1n2CCCC1	8	Non-toxic	Dose-dependent effect	–
